Measurements from ChEMBL document CHEMBL3045293, “Effect of the herbicides terbuthylazine and glyphosate on photosystem II photochemistry of young olive (Olea europaea) plants” (J Agric Food Chem, 2011).

Legend:
Type in all cases: organism-based
Olea europaea [1] = test: Toxicity in young Olea europaea (olive) plants assessed as induction of chronic photoinhibition of photosystem II at 3 kg/ha measured 60 days post dose in presence of oil Olea europaea (olive)-mill waste; conditions: in vivo, 1440 h
Olea europaea [2] = test: Toxicity in young Olea europaea (olive) plants assessed as reduction in intracellular CO2 level at 3 kg/ha measured 60 days post dose in presence of oil Olea europaea (olive)-mill waste; conditions: in vivo, 1440 h
In short: (§1)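 Gas exchange (net photosynthetic rate, stomatal conductance, intercellular CO2) measured on young olive plants in triplicate pots. Herbicide was applied to the soil surface 24 h after OW addition, and pots without herbicide or OW served as controls. Readings were taken 24 h, 15 days and 60 days after treatment. Values are mean ± SE, n = 9, compared by Tukey test (P < 0.05).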

Olea europaea [3] = test: Toxicity in young Olea europaea (olive) plants assessed as reduction in photosynthetic rate at 3 kg/ha measured 60 days post dose in presence of oil Olea europaea (olive)-mill waste; conditions: in vivo, 1440 h; in short: as §1
Olea europaea [4] = test: Toxicity in young Olea europaea (olive) plants assessed as reduction in intracellular CO2 level at 3 kg/ha measured 15 days post dose; conditions: in vivo, 360 h; in short: as §1
Olea europaea [5] = test: Toxicity in young Olea europaea (olive) plants assessed as reduction in non-photochemical quenching photosystem II at 3 kg/ha measured 15 days post dose; conditions: in vivo, 360 h
In short: (§2)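 Leaves of potted young olive plants; herbicide applied to the soil surface 24 h after olive-mill waste (OW) amendment; triplicate pots; untreated pots without herbicide or OW as controls. Modulated chlorophyll fluorescence (portable fluorimeter) read at 24 h, 15 days and 60 days. Light- and dark-adapted parameters taken at dawn (1–7 μmol m2 s1) and midday (1700 μmol m2 s1), after 30 min dark adaptation in leaf-clips.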

Olea europaea [6] = test: Toxicity in young Olea europaea (olive) plants assessed as reduction in quantum efficiency of photosystem II at 3 kg/ha measured 15 days post dose; conditions: in vivo, 360 h; in short: as §2
Olea europaea [7] = test: Toxicity in young Olea europaea (olive) plants assessed as reduction in photosynthetic rate at 3 kg/ha measured 15 days post dose in presence of oil Olea europaea (olive)-mill waste; conditions: in vivo, 360 h; in short: as §1
Olea europaea [8] = test: Toxicity in young Olea europaea (olive) plants assessed as reduction in stomatal conductance at 3 kg/ha measured 60 days post dose; conditions: in vivo, 1440 h; in short: as §1
Olea europaea [9] = test: Toxicity in young Olea europaea (olive) plants assessed as effect on maximum quantum efficiency of photosystem II at 3 kg/ha measured 15 days post dose; conditions: in vivo, 360 h; in short: as §2
Olea europaea [10] = test: Toxicity in young Olea europaea (olive) plants assessed as reduction in photosynthetic rate at 3 kg/ha measured 15 days post dose; conditions: in vivo, 360 h; in short: as §1
Olea europaea [11] = test: Toxicity in young Olea europaea (olive) plants assessed as effect on maximum quantum efficiency of photosystem II at 3 kg/ha measured at midday 24 hr post dose; conditions: in vivo; in short: as §2
Olea europaea [12] = test: Toxicity in young Olea europaea (olive) plants assessed as reduction in photosynthetic rate at 3 kg/ha measured 60 days post dose; conditions: in vivo, 1440 h; in short: as §1
Olea europaea [13] = test: Toxicity in young Olea europaea (olive) plants assessed as reduction in intracellular CO2 level at 3 kg/ha measured 15 days post dose in presence of oil Olea europaea (olive)-mill waste; conditions: in vivo, 360 h; in short: as §1
Olea europaea [14] = test: Toxicity in young Olea europaea (olive) plants assessed as reduction in intracellular CO2 level at 3 kg/ha measured 60 days post dose; conditions: in vivo, 1440 h; in short: as §1
Olea europaea [15] = test: Toxicity in young Olea europaea (olive) plants assessed as reduction in stomatal conductance at 3 kg/ha measured 15 days post dose; conditions: in vivo, 360 h; in short: as §1
Olea europaea [16] = test: Toxicity in young Olea europaea (olive) plants assessed as induction of chronic photoinhibition of photosystem II at 3 kg/ha measured 60 days post dose; conditions: in vivo, 1440 h
Olea europaea [17] = test: Toxicity in young Olea europaea (olive) plants assessed as stomatal conductance at 3 kg/ha measured 60 days post dose in presence of oil Olea europaea (olive)-mill waste; conditions: in vivo, 1440 h; in short: as §1
Olea europaea [18] = test: Toxicity in young Olea europaea (olive) plants assessed as reduction in non-photochemical quenching photosystem II at 3 kg/ha measured 60 days post dose; conditions: in vivo, 1440 h; in short: as §2
Olea europaea [19] = test: Toxicity in young Olea europaea (olive) plants assessed as stomatal conductance at 3 kg/ha measured 15 days post dose in presence of oil Olea europaea (olive)-mill waste; conditions: in vivo, 360 h; in short: as §1
Olea europaea [20] = test: Toxicity in young Olea europaea (olive) plants assessed as reduction in maximum quantum efficiency of photo system measured by Fv/Fm ratio 2 at 3 kg/ha measured 60 days post dose (reference value: 0.8); conditions: in vivo, 1440 h; in short: as §2
Olea europaea [21] = test: Toxicity in young Olea europaea (olive) plants assessed as reduction in quantum efficiency of photosystem II at 3 kg/ha measured 60 days post dose; conditions: in vivo, 1440 h; in short: as §2

Compound | Activity (Olea europaea [1]) | Activity (Olea europaea [2]) | Activity (Olea europaea [3]) | Activity (Olea europaea [4]) | Activity (Olea europaea [5]) | Activity (Olea europaea [6]) | Activity (Olea europaea [7]) | Activity (Olea europaea [8]) | Activity (Olea europaea [9]) | Activity (Olea europaea [10]) | Activity (Olea europaea [11]) | Activity (Olea europaea [12]) | Activity (Olea europaea [13]) | Activity (Olea europaea [14]) | Activity (Olea europaea [15]) | Activity (Olea europaea [16]) | further results
O=C(O)CNCP(=O)(O)O [GLYPHOSATE] | Non-toxic | Non-toxic | Non-toxic | Non-toxic | Non-toxic | Non-toxic | Toxic | Non-toxic | Toxic | Non-toxic | Toxic | Non-toxic | Toxic | Non-toxic | Non-toxic | Non-toxic | 
CCNc1nc(Cl)nc(NC(C)(C)C)n1 [Terbuthylazine] | Non-toxic | Non-toxic | Non-toxic | Toxic | Non-toxic | Non-toxic | Non-toxic | Non-toxic | Toxic | Toxic | Toxic | Toxic | Non-toxic | Non-toxic | Toxic | Toxic | Activity (Olea europaea [17]): Non-toxic; Activity (Olea europaea [18]): Toxic; Activity (Olea europaea [19]): Non-toxic; Ratio (Olea europaea [20]): 0.6; Activity (Olea europaea [21]): Toxic
